Data published in ChEMBL document CHEMBL2384915, “Design, synthesis and biological evaluation of novel 3,4,5-trisubstituted aminothiophenes as inhibitors of p53-MDM2 interaction. Part 2” (Bioorg Med Chem, 2013).

Experiments:
PC-3 = test: Cytotoxicity against human p53 deficient PC3 cells after 72 hrs by SRB assay; type: functional, cell-based; settings: PC-3, 72 h
How it was run: (§1)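 Seeded cells cultured overnight, then exposed to serial compound concentrations for 72 h. Fixed with 10% (w/v) TCA at 4 °C for 1 h, stained 30 min with 0.4% SRB in 1% acetic acid, washed with 1% acetic acid, and bound dye extracted with unbuffered Tris base. Absorbance read at 515 nm; inhibition computed versus untreated controls. IC50 derived by Logit method, mean of at least two independent tests.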

A549 [1] = test: Cytotoxicity against human A549 cells expressing wild type p53 after 72 hrs by SRB assay; type: functional, cell-based; settings: A549, 72 h; how it was run: as §1
[2] = biological target: Tumour suppressor p53/oncoprotein Mdm2 (Homo sapiens, UniProt Q00987); test: (§2) Inhibition of p53/MDM2 (1 to 118) (unknown origin) interaction after 1 hr by fluorescence polarization assay; type: protein assay
Chain of Tumour suppressor p53/oncoprotein Mdm2 (Homo sapiens, UniProt Q00987) (P04637 whole entry): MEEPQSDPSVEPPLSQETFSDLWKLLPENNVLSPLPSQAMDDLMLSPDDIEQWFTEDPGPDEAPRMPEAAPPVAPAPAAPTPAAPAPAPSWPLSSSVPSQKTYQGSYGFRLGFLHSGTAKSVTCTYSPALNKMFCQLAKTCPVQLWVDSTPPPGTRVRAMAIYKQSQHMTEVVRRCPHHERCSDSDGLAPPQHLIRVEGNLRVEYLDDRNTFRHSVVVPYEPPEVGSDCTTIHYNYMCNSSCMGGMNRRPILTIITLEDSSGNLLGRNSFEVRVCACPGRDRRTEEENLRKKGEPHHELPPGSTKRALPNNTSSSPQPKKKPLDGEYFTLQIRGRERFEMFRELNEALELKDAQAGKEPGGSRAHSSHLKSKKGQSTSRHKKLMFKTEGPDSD
Chain of Tumour suppressor p53/oncoprotein Mdm2 (Homo sapiens, UniProt Q00987) (Q00987 whole entry): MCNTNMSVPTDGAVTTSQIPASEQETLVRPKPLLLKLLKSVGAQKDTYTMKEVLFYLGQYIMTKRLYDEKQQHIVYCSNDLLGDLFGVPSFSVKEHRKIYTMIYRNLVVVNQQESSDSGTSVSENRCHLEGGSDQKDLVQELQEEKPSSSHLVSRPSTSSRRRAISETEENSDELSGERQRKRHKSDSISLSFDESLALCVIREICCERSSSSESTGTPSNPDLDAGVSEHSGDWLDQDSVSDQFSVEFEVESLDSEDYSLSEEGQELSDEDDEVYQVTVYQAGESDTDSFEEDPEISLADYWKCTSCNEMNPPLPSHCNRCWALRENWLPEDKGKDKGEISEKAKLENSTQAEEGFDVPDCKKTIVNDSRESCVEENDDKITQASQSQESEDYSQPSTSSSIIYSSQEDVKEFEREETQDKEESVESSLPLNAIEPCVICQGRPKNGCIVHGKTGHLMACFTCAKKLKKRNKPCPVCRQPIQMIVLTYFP

A549 [3] = test: Selectivity ratio of IC50 for human p53 deficient PC3 cells to IC50 for human A549 cells expressing wild type p53; type: functional
[4] = biological target: Tumour suppressor p53/oncoprotein Mdm2 (Homo sapiens, UniProt P04637+Q00987); test: as §2; type: protein assay
Chain of Tumour suppressor p53/oncoprotein Mdm2 (Homo sapiens, UniProt P04637+Q00987) (P04637 whole entry): as the sequence (P04637 whole entry) above
Chain of Tumour suppressor p53/oncoprotein Mdm2 (Homo sapiens, UniProt P04637+Q00987) (Q00987 whole entry): as the sequence (Q00987 whole entry) above

| Structure (SMILES) | IC50 (PC-3) | IC50 (A549 [1]) | Ki [2] | Ratio IC50 (A549 [3]) | Ki [4] |
| --- | --- | --- | --- | --- | --- |
| COC(=O)c1c(N)sc(-c2ccc(Cl)cc2)c1-c1ccc(Cl)cc1 | 2.78 µM | 5.04 µM |  |  |  |
| Nc1sc(-c2ccc(Cl)cc2)c(-c2ccc(Cl)cc2)c1C(=O)NC1CC1 | 3.68 µM | 1.95 µM |  |  |  |
| Nc1sc(-c2ccc(Cl)cc2)c(-c2ccc(Cl)cc2)c1C(=O)NC1CCCCC1 | 7.3 µM | 2.41 µM |  |  |  |
| Nc1sc(-c2ccc(Cl)cc2)c(-c2ccc(Cl)cc2)c1C(=O)N1CCCC1 | 6.22 µM | 0.89 µM |  |  |  |
| Nc1sc(-c2ccccc2)c(-c2ccc(Cl)cc2)c1C(=O)NCc1ccccc1 | 22.8 µM | 8.51 µM | 1.14 µM |  |  |
| Nc1sc(-c2ccc(F)cc2)c(-c2ccc(Cl)cc2)c1C(=O)NC1CC1 | 27.9 µM | 3 µM | 0.34 µM | >5 |  |
| Nc1sc(-c2ccc(F)cc2)c(-c2ccc(Cl)cc2)c1C(=O)N1CCCC1 | 20.4 µM | 18.8 µM | 1.22 µM |  |  |
| Nc1sc(-c2ccc(F)cc2)c(-c2ccc(Cl)cc2)c1C(=O)N1CCOCC1 | 25.1 µM | 12.7 µM | 0.22 µM |  |  |
| Nc1sc(-c2ccc(F)cc2)c(-c2ccc(Cl)cc2)c1C(=O)NCc1ccccc1 | 25.8 µM | 9.95 µM | 0.6 µM |  |  |
| Nc1sc(-c2ccc(Br)cc2)c(-c2ccc(Cl)cc2)c1C(=O)NC1CC1 | 37.3 µM | > 50 µM | 2.18 µM |  |  |
| Nc1sc(-c2ccc(Br)cc2)c(-c2ccc(Cl)cc2)c1C(=O)NC1CCCCC1 | 28.4 µM | 9.59 µM | 1.06 µM |  |  |
| Nc1sc(-c2ccc(Br)cc2)c(-c2ccc(Cl)cc2)c1C(=O)N1CCCC1 | 37.5 µM | 7.46 µM | 0.75 µM | >5 |  |
| Nc1sc(-c2ccc(Br)cc2)c(-c2ccc(Cl)cc2)c1C(=O)N1CCOCC1 | > 50 µM | 7.49 µM | 1.48 µM | >5 |  |
| Nc1sc(-c2ccc(Br)cc2)c(-c2ccc(Cl)cc2)c1C(=O)NCc1ccccc1 | > 50 µM | 18.7 µM | 0.76 µM |  |  |
| Nc1sc(-c2ccc([N+](=O)[O-])cc2)c(-c2ccc(Cl)cc2)c1C(=O)NC1CC1 |  |  |  |  | Not Active |
| Nc1sc(-c2ccc([N+](=O)[O-])cc2)c(-c2ccc(Cl)cc2)c1C(=O)NC1CCCCC1 | 25.9 µM | 15 µM |  |  | Not Active |
| Nc1sc(-c2ccc([N+](=O)[O-])cc2)c(-c2ccc(Cl)cc2)c1C(=O)N1CCCC1 | 42.6 µM | 10.7 µM |  |  | Not Active |
| Nc1sc(-c2ccc([N+](=O)[O-])cc2)c(-c2ccc(Cl)cc2)c1C(=O)N1CCCCC1 |  |  |  |  | Not Active |

| Structure (SMILES) | IC50 (PC-3) | IC50 (A549 [1]) | Ki [2] | Ratio IC50 (A549 [3]) | Ki [4] |
| --- | --- | --- | --- | --- | --- |
| Nc1sc(-c2ccc([N+](=O)[O-])cc2)c(-c2ccc(Cl)cc2)c1C(=O)N1CCOCC1 | > 50 µM | 16.7 µM |  |  | Not Active |
| Nc1sc(-c2ccc(Cl)cc2)c(-c2ccc(Cl)cc2)c1C(=S)NC1CC1 | 22.1 µM | 8.28 µM | 0.086 µM |  |  |
| Nc1sc(-c2ccc(Cl)cc2)c(-c2ccc(Cl)cc2)c1C(=S)NC1CCCC1 | 29 µM | 22.1 µM | 0.17 µM |  |  |
| Nc1sc(-c2ccc(Cl)cc2)c(-c2ccc(Cl)cc2)c1C(=S)NC1CCCCC1 | 27.7 µM | 7.41 µM | 0.32 µM |  |  |
| CC(C)(C)NC(=S)c1c(N)sc(-c2ccc(Cl)cc2)c1-c1ccc(Cl)cc1 | 34 µM | > 50 µM | 0.58 µM |  |  |
| CCOC(=O)c1c(N)[nH]c(-c2ccc(Cl)cc2)c1-c1ccc(Cl)cc1 | 16.1 µM | 2.53 µM | 1.24 µM | >5 |  |
| Nc1[nH]c(-c2ccc(Cl)cc2)c(-c2ccc(Cl)cc2)c1C(=O)NC1CC1 | 19.3 µM | 4.62 µM | 0.53 µM |  |  |
| O=C1CC(c2ccccc2)c2c(sc(-c3ccc(Cl)cc3)c2-c2ccc(Cl)cc2)N1 (stereo unspecified) | > 50 µM | 17.2 µM |  |  |  |
| O=C1CC(c2cccs2)c2c(sc(-c3ccc(Cl)cc3)c2-c2ccc(Cl)cc2)N1 (stereo unspecified) | > 50 µM | 20.2 µM |  |  |  |
| O=C1CC(c2ccco2)c2c(sc(-c3ccc(Cl)cc3)c2-c2ccc(Cl)cc2)N1 (stereo unspecified) | > 50 µM | 25.4 µM |  |  |  |
| Clc1ccc(-c2sc3ncnc(NC4CC4)c3c2-c2ccc(Cl)cc2)cc1 | > 50 µM | 42.8 µM |  |  |  |
| Clc1ccc(-c2sc3ncnc(NC4CCCCC4)c3c2-c2ccc(Cl)cc2)cc1 | > 50 µM | > 50 µM |  |  |  |
| Clc1ccc(-c2sc3ncnc(N4CCCCC4)c3c2-c2ccc(Cl)cc2)cc1 | > 50 µM | > 50 µM |  |  |  |
| Clc1ccc(-c2sc3ncnc(N4CCOCC4)c3c2-c2ccc(Cl)cc2)cc1 | > 50 µM | > 50 µM |  |  |  |
| Nc1sc(-c2ccccc2)c(-c2ccc(Cl)cc2)c1C(=O)NC1CC1 | 17.1 µM | 4.3 µM | 0.63 µM |  |  |
| Nc1sc(-c2ccccc2)c(-c2ccc(Cl)cc2)c1C(=O)N1CCCC1 | 22.2 µM | 5.8 µM | 1.96 µM |  |  |
| Nc1sc(-c2ccccc2)c(-c2ccc(Cl)cc2)c1C(=O)N1CCOCC1 | 29.3 µM | 14.2 µM | 0.28 µM |  |  |
| COc1ccc(C2=N[C@@H](c3ccc(Cl)cc3)[C@@H](c3ccc(Cl)cc3)N2C(=O)N2CCNC(=O)C2)c(OC(C)C)c1 [NUTLIN-3] | 20 µM | 4.62 µM |  |  |  |
